Data taken from ChEMBL document CHEMBL4354800, “Amphiphilic nebramine-based hybrids Rescue legacy antibiotics from intrinsic resistance in multidrug-resistant Gram-negative bacilli” (Eur J Med Chem, 2019).

Legend:
[1] = system: Pseudomonas aeruginosa; test: Synergistic antibacterial activity against MDR/XDR Pseudomonas aeruginosa isolate PA264-104354 harboring GyrA T83I mutant assessed as fractional inhibitory concentration index in presence of moxifloxacin incubated for 18 hrs by broth microdilution method; assay type: functional
Procedure, shortened: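 Checkerboard synergy assay. Antibiotic and adjuvant in twofold dilutions in Mueller-Hinton broth. Inoculum 5 × 10^5 CFU/mL from a 0.5 McFarland suspension, 18 h at 37 °C, MIC read by turbidity and confirmed at 590 nm. FIC = MIC in combination / MIC alone for each agent, FICI = sum. Interpreted as ≤0.5 synergy, 0.5–4 no interaction, >4 antagonism.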

[2] = system: Pseudomonas aeruginosa; test: Potentiation of ciprofloxacin-induced antibacterial activity against MDR/XDR Pseudomonas aeruginosa isolate 100036 harboring GyrA T83I mutant assessed as fold reduction in ciprofloxacin MIC at 7.5 uM incubated for 18 hrs by broth microdilution method; assay type: functional
[3] = system: Pseudomonas aeruginosa; test: Potentiation of moxifloxacin-induced antibacterial activity against MDR/XDR Pseudomonas aeruginosa isolate PA259-96918 harboring GyrA T83I mutant assessed as fold reduction in moxifloxacin MIC at 7.5 uM incubated for 18 hrs by broth microdilution method; assay type: functional
Procedure, shortened: (§1)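 CLSI broth microdilution. Overnight cultures were set to 0.5 McFarland in saline, diluted 1:50 in Mueller-Hinton broth to a final 5 × 10^5 CFU/mL, and incubated 18 h at 37 °C against 2-fold antibiotic dilutions. A fixed adjuvant level was present throughout. MIC = lowest concentration with no visible turbidity, confirmed at 590 nm. Potentiation = fold drop in antibiotic MIC versus antibiotic alone.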

[4] = system: Pseudomonas aeruginosa; test: Potentiation of minocycline-induced antimicrobial activity against MDR/XDR Pseudomonas aeruginosa isolate PA262-101856 harboring GyrA Thr83Ile mutant assessed as minocycline MIC50 incubated for 18 hrs by broth microdilution method (reference value: 16 microg/ml); assay type: functional; conditions: isolate PA262-101856, 18 h
[5] = system: Pseudomonas aeruginosa; test: Potentiation of minocycline-induced antimicrobial activity against MDR/XDR Pseudomonas aeruginosa isolate 101243 devoid of GyrA Thr83Ile mutant assessed as minocycline MIC50 incubated for 18 hrs by broth microdilution method (reference value: 16 microg/ml); assay type: functional; conditions: isolate 101243, 18 h
[6] = system: Pseudomonas aeruginosa; test: Potentiation of minocycline-induced antimicrobial activity against MDR/XDR Pseudomonas aeruginosa isolate 91433 devoid of GyrA Thr83Ile mutant assessed as minocycline MIC50 incubated for 18 hrs by broth microdilution method (reference value: 16 microg/ml); assay type: functional; conditions: isolate 91433, 18 h
[7] = system: Pseudomonas aeruginosa; test: Potentiation of rifampicin-induced antimicrobial activity against MDR/XDR Pseudomonas aeruginosa isolate 91433 devoid of GyrA Thr83Ile mutant assessed as rifampicin MIC50 incubated for 18 hrs by broth microdilution method (reference value: 8 microg/ml); assay type: functional; conditions: isolate 91433, 18 h
[8] = system: Acinetobacter baumannii; test: Antimicrobial activity against multidrug-resistant Acinetobacter baumannii AB031 incubated for 18 hrs by broth dilution method; assay type: functional; conditions: AB031, 18 h
Procedure, shortened: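 Broth microdilution per CLSI: overnight cultures set to 0.5 McFarland in saline, diluted 1:50 in Mueller-Hinton broth to a final 5 × 10^5 CFU/mL, added to 2-fold serial dilutions, incubated 18 h at 37 °C; MIC is the lowest concentration without visible turbidity, confirmed at 590 nm.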

[9] = system: Acinetobacter baumannii; test: Synergistic antibacterial activity against multidrug-resistant Acinetobacter baumannii AB030 assessed as fractional inhibitory concentration index in presence of minocycline incubated for 18 hrs by broth dilution method; assay type: functional
[10] = system: Pseudomonas aeruginosa; test: Potentiation of minocycline-induced antimicrobial activity against MDR/XDR Pseudomonas aeruginosa isolate PA260-97103 harboring GyrA Thr83Ile mutant assessed as minocycline MIC80 incubated for 18 hrs by broth microdilution method (reference value: 32 microg/ml); assay type: functional; conditions: isolate PA260-97103, 18 h
[11] = system: Pseudomonas aeruginosa; test: Potentiation of minocycline-induced antimicrobial activity against MDR/XDR Pseudomonas aeruginosa isolate 101243 devoid of GyrA Thr83Ile mutant assessed as minocycline MIC80 incubated for 18 hrs by broth microdilution method (reference value: 32 microg/ml); assay type: functional; conditions: isolate 101243, 18 h
[12] = system: Pseudomonas aeruginosa; test: Potentiation of rifampicin-induced antibacterial activity against MDR/XDR Pseudomonas aeruginosa isolate PA260-97103 harboring GyrA T83I mutant assessed as fold reduction in rifampicin MIC at 9 uM incubated for 18 hrs by broth microdilution method; assay type: functional; procedure, shortened: as §1
[13] = system: Acinetobacter baumannii; test: Synergistic antibacterial activity against multidrug-resistant Acinetobacter baumannii AB110193 assessed as fractional inhibitory concentration index in presence of minocycline incubated for 18 hrs by broth dilution method; assay type: functional
[14] = system: Acinetobacter baumannii; test: Synergistic antibacterial activity against multidrug-resistant Acinetobacter baumannii AB110193 assessed as fractional inhibitory concentration index in presence of rifampicin incubated for 18 hrs by broth dilution method; assay type: functional
[15] = system: Klebsiella pneumoniae; test: Synergistic antibacterial activity against Klebsiella pneumoniae 113250 assessed as fractional inhibitory concentration index in presence of rifampicin incubated for 18 hrs by broth dilution method; assay type: functional
Procedure, shortened: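 Checkerboard titration of the adjuvant against the antibiotic, run under the CLSI microdilution conditions (MHB, 5 × 10^5 CFU/mL, 18 h, 37 °C). Each agent's FIC is its MIC in combination divided by its MIC alone; FICI is the sum of the two FICs. FICI ≤0.5 was read as synergy, >0.5–4.0 as no interaction, and >4.0 as antagonism.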

[16] = system: Escherichia coli; test: Potentiation of rifampicin-induced antibacterial activity against Escherichia coli 94474 assessed as fold reduction in rifampicin MIC at 4.1 uM incubated for 18 hrs by broth dilution method; assay type: functional; procedure, shortened: as §1
[17] = system: Klebsiella pneumoniae; test: Potentiation of rifampicin-induced antibacterial activity against Klebsiella pneumoniae 113250 assessed as fold reduction in rifampicin MIC at 4.1 uM incubated for 18 hrs by broth dilution method; assay type: functional
Procedure, shortened: (§2)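 Antibiotic MIC determined by CLSI broth microdilution (MHB, 5 × 10^5 CFU/mL, 18 h, 37 °C), once alone and once with a fixed concentration of the adjuvant. Potentiation is the ratio of the antibiotic MIC alone to its MIC in the presence of the adjuvant.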

[18] = system: Klebsiella pneumoniae; test: Potentiation of rifampicin-induced antibacterial activity against Klebsiella pneumoniae 113254 assessed as fold reduction in rifampicin MIC at 4.1 uM incubated for 18 hrs by broth dilution method; assay type: functional; procedure, shortened: as §2
[19] = Hemolytic activity against porcine erythrocytes assessed as hemoglobin release at 512 ug/ml incubated for 1 hr by spectrophotometric analysis relative to control; assay type: ADME, cell-based, Sus scrofa, Erythrocyte; conditions: pig, read-out: Activity
Procedure, shortened: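 Porcine erythrocytes were washed three times in PBS and used at 3 × 10^8 cells/mL final. Compounds were serially diluted in PBS at twice the final concentration, mixed with an equal volume of cells, and incubated 1 h at 37 °C. After centrifugation (1000 g, 4 °C, 10 min), hemoglobin in the supernatant was read at 570 nm. Percent hemolysis was scaled between PBS (0%) and 0.1% Triton X-100 (100%).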

[20] = system: Klebsiella pneumoniae; test: Potentiation of minocycline-induced antibacterial activity against Klebsiella pneumoniae 116381 assessed as fold reduction in minocycline MIC at 4.1 uM incubated for 18 hrs by broth dilution method; assay type: functional; procedure, shortened: as §2
[21] = system: Enterobacter cloacae; test: Potentiation of rifampicin-induced antibacterial activity against Enterobacter cloacae 117029 assessed as fold reduction in rifampicin MIC at 4.1 uM incubated for 18 hrs by broth dilution method; assay type: functional; procedure, shortened: as §2

Structure (SMILES): COc1c(N2C[C@@H]3CCCN(CCCCCCCCCCCCO[C@@H]4[C@@H](O)[C@H](N)C[C@H](N)[C@H]4O[C@H]4O[C@H](CN)[C@@H](O)C[C@H]4N)[C@@H]3C2)c(F)cc2c(=O)c(C(=O)O)cn(C3CC3)c12.Cl.Cl.Cl.Cl.Cl
- fractional inhibitory concentration index (FICI) [1]: 0.09
- fold change (FC) [2]: 2
- fold change (FC) [3]: 16
- MIC50 [4]: 0.5 µg/mL
- MIC50 [5]: 0.5 µg/mL
- MIC50 [6]: 0.5 µg/mL
- MIC50 [7]: 0.06 µg/mL
- MIC [8]: 128 µg/mL
- fractional inhibitory concentration index (FICI) [9]: >1
- MIC80 [10]: 1 µg/mL
- MIC80 [11]: 1 µg/mL

Structure (SMILES): Cl.Cl.Cl.Cl.Cl.Cl.NC[C@H]1O[C@H](O[C@H]2[C@H](OCCCCCCCCCCN3CCN(Cc4cccc5ccccc45)CC3)[C@@H](O)[C@H](N)C[C@@H]2N)[C@H](N)C[C@@H]1O
- fold change (FC) [12]: 64

Structure (SMILES): Cl.Cl.Cl.Cl.Cl.NC[C@H]1O[C@H](O[C@H]2[C@H](OCCCCCCCCCCCCN3CCN(c4cc5c(cc4F)c(=O)c(C(=O)O)cn5C4CC4)CC3)[C@@H](O)[C@H](N)C[C@@H]2N)[C@H](N)C[C@@H]1O
- fractional inhibitory concentration index (FICI) [13]: >1
- fractional inhibitory concentration index (FICI) [14]: 0.016 - 0.031
- fractional inhibitory concentration index (FICI) [15]: 0.039
- fold change (FC) [16]: 256
- fold change (FC) [17]: 128
- fold change (FC) [18]: 64
- hemolysis at 1 h, 512 ug/ml [19]: < 10%
- fold change (FC) [20]: 16
- fold change (FC) [21]: >=256
